“And” between values parts separate entries of the source, which are not always exact repeats. Equal values may be shown once.
Test: Phase I dose-escalation safety and tolerability: adverse events, DLTs, MTD
Assay type: in vivo, human
Summary of the method: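 Multicentre, open-label, dose-escalation study. A single oral dose on day 1 was followed one week later by continuous twice-daily dosing, starting at 10 mg. The first three cohorts got solution, later cohorts tablets. AEs were graded by CTC v3.0 from consent to 30 days after stopping. DLT: a CTC grade 3 AE, or a laboratory abnormality with clinical signs, within 42 days (extended from 35). MTD: last dose below the non-tolerated dose.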

[1] = 60 mg BID tablet (n=7), CTCAE grade 1–2
[2] = 60 mg BID tablet (n=7), CTCAE grade ⩾3
[3] = 90 mg BID tablet (n=11), CTCAE grade 1–2
[4] = 90 mg BID tablet (n=11), CTCAE grade ⩾3
[5] = 120 mg BID tablet (n=10), CTCAE grade 1–2
[6] = 120 mg BID tablet (n=10), CTCAE grade ⩾3
[7] = CTCAE grade 3, all cohorts, a patient may have experienced more than one DLT
[8] = Total (n=49), Any grade occurring in cycle 1/2

## COc1ccc(-c2ccc3c(N4CCOC[C@@H]4C)nc(N4CCOC[C@@H]4C)nc3n2)cc1CO [AZD8055]
[1]
  Increased ALT: patients with AZD8055-related AE, n (%): 1 (14) %
  Increased AST: patients with AZD8055-related AE, n (%): 1 (14) %
  Increased GGT: patients with AZD8055-related AE, n (%): 1 (14) %
  Nausea: patients with AZD8055-related AE, n (%): 0%
  Stomatitis: patients with AZD8055-related AE, n (%): 0%
[2]
  Fatigue: patients with AZD8055-related AE, n (%): 0%
  Hyperglycaemia: patients with AZD8055-related AE, n (%): 0%
  Increased ALT: patients with AZD8055-related AE, n (%): 0%
  Increased AST: patients with AZD8055-related AE, n (%): 1 (14) %
  Increased GGT: patients with AZD8055-related AE, n (%): 1 (14) %
  Nausea: patients with AZD8055-related AE, n (%): 0%
  Stomatitis: patients with AZD8055-related AE, n (%): 0%
90 mg BID tablet
  Patients with DLT (grade 3 rise in transaminases): 1 and 1/9
[3]
  Fatigue: patients with AZD8055-related AE, n (%): 1 (9) %
  Hyperglycaemia: patients with AZD8055-related AE, n (%): 3 (27) %
  Increased ALT: patients with AZD8055-related AE, n (%): 2 (18) %
  Increased AST: patients with AZD8055-related AE, n (%): 1 (9) %
  Increased GGT: patients with AZD8055-related AE, n (%): 0%
  Nausea: patients with AZD8055-related AE, n (%): 2 (18) %
  Stomatitis: patients with AZD8055-related AE, n (%): 2 (18) %
[4]
  Fatigue: patients with AZD8055-related AE, n (%): 0%
  Hyperglycaemia: patients with AZD8055-related AE, n (%): 0%
  Increased ALT: patients with AZD8055-related AE, n (%): 1 (9) %
  Increased AST: patients with AZD8055-related AE, n (%): 2 (18) %
  Increased GGT: patients with AZD8055-related AE, n (%): 1 (9) %
  Nausea: patients with AZD8055-related AE, n (%): 0%
  Stomatitis: patients with AZD8055-related AE, n (%): 0%
120 mg BID cohort, patients evaluable for DLT
  Patients with DLT (grade 3 rise in transaminases): 3 and 3/9
[5]
  Fatigue: patients with AZD8055-related AE, n (%): 2 (20) %
  Hyperglycaemia: patients with AZD8055-related AE, n (%): 2 (20) %
  Increased ALT: patients with AZD8055-related AE, n (%): 1 (10) %
  Increased AST: patients with AZD8055-related AE, n (%): 1 (10) %
  Increased GGT: patients with AZD8055-related AE, n (%): 1 (10) %
  Nausea: patients with AZD8055-related AE, n (%): 1 (10) %
  Stomatitis: patients with AZD8055-related AE, n (%): 2 (20) %
[6]
  Fatigue: patients with AZD8055-related AE, n (%): 0%
  Hyperglycaemia: patients with AZD8055-related AE, n (%): 0%
  Increased ALT: patients with AZD8055-related AE, n (%): 2 (20) %
  Increased AST: patients with AZD8055-related AE, n (%): 2 (20) %
  Increased GGT: patients with AZD8055-related AE, n (%): 0%
  Nausea: patients with AZD8055-related AE, n (%): 0%
  Stomatitis: patients with AZD8055-related AE, n (%): 0%
BID, DLTs in 3/9 evaluable patients
  Non-tolerated dose: 120 mg
[7]
  DLTs: Increased ALT, Total (%): 3 (6) %
  DLTs: Increased AST, Total (%): 3 (6) %
[8]
  Fatigue: patients with AZD8055-related AE, n (%): 8 (16) %
  Hyperglycaemia: patients with AZD8055-related AE, n (%): 6 (12) %
  Increased ALT: patients with AZD8055-related AE, n (%): 11 (22) %
  Increased AST: patients with AZD8055-related AE, n (%): 11 (22) %
  Increased GGT: patients with AZD8055-related AE, n (%): 5 (10) %
  Nausea: patients with AZD8055-related AE, n (%): 7 (14) %
  Stomatitis: patients with AZD8055-related AE, n (%): 6 (12) %
Total (n=49), CTCAE grade 1–2
  Fatigue: patients with AZD8055-related AE, n (%): 8 (16) %
  Hyperglycaemia: patients with AZD8055-related AE, n (%): 6 (12) %
  Increased ALT: patients with AZD8055-related AE, n (%): 5 (10) %
  Increased AST: patients with AZD8055-related AE, n (%): 4 (8) %
  Increased GGT: patients with AZD8055-related AE, n (%): 3 (6) %
  Nausea: patients with AZD8055-related AE, n (%): 7 (14) %
  Stomatitis: patients with AZD8055-related AE, n (%): 6 (12) %
Total (n=49), CTCAE grade ⩾3
  Fatigue: patients with AZD8055-related AE, n (%): 0%
  Hyperglycaemia: patients with AZD8055-related AE, n (%): 0%
  Increased ALT: patients with AZD8055-related AE, n (%): 6 (12) %
  Increased AST: patients with AZD8055-related AE, n (%): 7 (14) %
  Increased GGT: patients with AZD8055-related AE, n (%): 2 (4) %
  Nausea: patients with AZD8055-related AE, n (%): 0%
  Stomatitis: patients with AZD8055-related AE, n (%): 0%
All patients (n=49)
  Fatigue, AE assessed to be related to AZD8055, frequency: 16%
oral, patients with advanced solid tumours or lymphomas
  Maximum tolerated dose (MTD): 90 mg BID
Three patients, one each in the 60, 90 and 120 mg BID tablet groups
  Patients requiring dose reductions as a result of increased transaminases, assessed to be AZD8055-related: 6%
Within cycles 1 and 2, 11 patients, 7 because of an AE
  Patients with a dose interruption: 22%
